Measured values gathered from unrelated publications.
Protocols differ between the studies behind these lines.
Target: Vascular endothelial growth factor receptor 1 (FLT1, Homo sapiens, UniProt P17948)

SMILES | assay | conditions | endpoint | value
C[C@H](c1ccc(F)cc1)N(Cc1cccc(C(=O)O)c1)C(=O)c1cnc2ccccc2c1 | cell-free assay, competition with immobilised ligand | 1 µM | remaining binding | 100%
Nc1nc(Nc2ccccc2)sc1C(=O)c1c(F)cccc1F | enzyme activity, inhibitor | 10 µM | remaining activity | 17%
Cc1ccc(Nc2nccc(N(C)c3ccc4c(C)n(C)nc4c3)n2)cc1S(N)(=O)=O | enzyme activity, inhibitor | 10 µM | inhibition | 102%
CN(c1ncccc1CNc1nc(Nc2ccc3c(c2)CC(=O)N3)ncc1C(F)(F)F)S(C)(=O)=O | enzyme activity, inhibitor | 1 µM | inhibition | 80%
Cc1ccc(NC(=O)c2ccc(C)c(C(F)(F)F)c2)cc1C#Cc1nn(C2CCC(O)CC2)c2ncnc(N)c12 (centres unmarked) | cell-free assay | 10 µM | remaining signal | 3%
C[C@@H](c1cccc(C#N)c1)n1cc(Cl)cc(C(N)=O)c1=N | cell-free assay, competition with immobilised ligand | 1 µM | remaining binding | 100%
N#CCCc1ccc2c(c1)-c1[nH]c3ccc([N+](=O)[O-])cc3c1CC(=O)N2 | cell-free assay | 0.5 µM | remaining signal | 99.7%
COc1cc(Nc2cnc(C#N)c(O[C@H](C)CN(C)C)n2)ncc1-c1cnn(C)c1 | enzyme activity, inhibitor, radiometric | 1 µM | remaining activity | 90%
CNC(=O)c1cc(Oc2ccc(NC(=O)Nc3ccc(Cl)c(C(F)(F)F)c3)cc2)ccn1 | cell-free assay | 0.5 µM | remaining signal | 50.5%
CCCOc1ccc(OC)c(F)c1C(=O)c1ccc(C(=O)N[C@@H]2CNC[C@H]2NC(=O)c2ccc3[nH]ncc3c2)cc1 | enzyme activity, inhibitor | 10 µM | remaining activity | 35%
CCN(CC)CCNC(=O)c1c(C)[nH]c(/C=C2\C(=O)Nc3ccc(F)cc32)c1C | enzyme activity, inhibitor | 10 µM | inhibition | 102%
Cc1cc(-n2nc(Cc3cc(F)cc(C(F)(F)F)c3)nc2C)ccc1C(N)=O | cell-free assay, competition with immobilised ligand | 1 µM | remaining binding | 100%
CCOc1cc(-c2nncn2C)ccc1Nc1ncc2cc(C)nc(NCC(C)(C)C)c2n1 | enzyme activity, inhibitor, FRET | 1 µM | inhibition | < 15%
CO[C@@H](C)c1c(Nc2ccc([C@@H](N(C)C(=O)C3CCS(=O)(=O)CC3)C(F)(F)F)cc2)cnc2cc(Cl)nn12 | cell-free assay, competition with immobilised ligand | 1 µM | remaining binding | 85%
CCCS(=O)(=O)Nc1ccc(F)c(C(=O)c2c[nH]c3ncc(-c4ccc(Cl)cc4)cc23)c1F | enzyme activity, inhibitor | 1 µM | inhibition | < 10%
CC(C)(C)c1nc(-c2cccc(NS(=O)(=O)c3c(F)cccc3F)c2F)c(-c2ccnc(N)n2)s1 | enzyme activity, inhibitor, radiometric | 1 µM | remaining activity | 84%
CNCc1ccc(-c2cc(-c3nc(-c4ccc(S(=O)(=O)C(C)C)cc4)cnc3N)on2)cc1 | enzyme activity, inhibitor | 0.4 µM | inhibition | 50%
COCCOc1nc(-c2ccc(Cl)nc2)nc2c1CN(C(=O)c1ncn3ccccc13)CC2 | cell-free assay, competition with immobilised ligand | 0.1 µM | remaining binding | 87%
O=C1NC(=O)c2cc(Nc3ccc(F)cc3)c(Nc3ccc(F)cc3)cc21 | cell-free assay | 0.5 µM | remaining signal | 81.5%
COc1cc2ncnc(Nc3ccc(Oc4ccccc4)cc3C)c2cc1OC | enzyme activity, inhibitor | 1 µM | inhibition | -2%
Cc1ccc(C(=O)Nc2ccc(CN3CCN(C)CC3)c(C(F)(F)F)c2)cc1C#Cc1cnc2cccnn12 | cell-free assay | 23.5 nM | remaining signal | 33%
Cc1cc(NC(=O)c2cccc3cc(-c4cccc5[nH]nc(N)c45)ccc23)ccc1F | enzyme activity, inhibitor | 0.1 µM | activity vs control | 2%
O=S(=O)(NC1CCC(c2cc(F)ccc2F)(S(=O)(=O)c2ccc(Cl)cc2)CC1)C(F)(F)F (centres unmarked) | cell-free assay, competition with immobilised ligand | 1 µM | remaining binding | 86%
Cc1ccc(C(=O)NCc2ccsc2)cc1C#Cc1cn(C(C)C)c2ncnc(N)c12 | enzyme activity, inhibitor | 1 µM | activity vs control | -1%
COc1cc(-c2cn(C3CCc4c(F)cccc4N(CC(F)(F)F)C3=O)nn2)ccc1-n1cnc(C)c1 (centres unmarked) | cell-free assay, competition with immobilised ligand | 1 µM | remaining binding | 97%
O=C(Nc1cnn(-c2csc(C(=O)NC3COC3)c2)c1)Nc1c(F)cccc1Cl | enzyme activity, inhibitor | 5 µM | remaining activity | 86.1%
CS(=O)(=O)N1CCCC(NC(=O)[C@H](CCC2CCCCC2)NC(=O)c2ccc(CNc3ncnc4c3nnn4-c3ccccc3)cc2)C1 (some centres unmarked) | cell-free assay, competition with immobilised ligand | 0.1 µM | remaining binding | 86%
O=C(Nc1cnn(-c2csc(C(=O)NC3COC3)c2)c1)Nc1ccccc1Cl | enzyme activity, inhibitor | 5 µM | remaining activity | 101%
Cc1ccc(-n2nc(C(C)(C)C)cc2NC(=O)Nc2ccc(OCCN3CCOCC3)c3ccccc23)cc1 | enzyme activity, inhibitor | 10 µM | inhibition | 96%
